Data published in ChEMBL document CHEMBL3421599, “Diterpene alkaloids with an aza-ent-kaurane skeleton from Isodon rubescens” (J Nat Prod, 2015).

Experiments:
A549 = assay: Cytotoxicity against human A549 cells after 48 hrs by MTT assay; format: functional, cell-based
How it was run: (§1)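 Cells seeded at 5000 to 10 000 per well, exposed to compounds at a range of concentrations for 48 h at 37 °C. MTT then added for 4 h at 37 °C under 5% CO2. Formazan dissolved in 10% SDS and absorbance read at 595 nm. Each concentration tested in triplicate. IC50 derived by the Reed and Muench method, with cisplatin as positive control.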

MCF7 = assay: Cytotoxicity against human MCF7 cells after 48 hrs by MTT assay; format: functional, cell-based; how it was run: as §1
SMMC-7721 = assay: Cytotoxicity against human SMMC7721 cells after 48 hrs by MTT assay; format: functional, cell-based; how it was run: as §1
SW480 = assay: Cytotoxicity against human SW480 cells after 48 hrs by MTT assay; format: functional, cell-based; how it was run: as §1
[1] = Cytotoxicity against human HL60 cells after 48 hrs by MTT assay; format: functional, cell-based, HL-60; how it was run: as §1
[2] = Homo sapiens, A549, 48 h, read-out: IC50
[3] = Homo sapiens, MCF7, 48 h, read-out: IC50
[4] = Homo sapiens, SMMC-7721, 48 h, read-out: IC50
[5] = Homo sapiens, SW480, 48 h, read-out: IC50
[6] = Homo sapiens, HL-60, 48 h, read-out: IC50

Row | Compound | IC50 (A549; [2]) [µM] | IC50 (MCF7; [3]) [µM] | IC50 (SMMC-7721; [4]) [µM] | IC50 (SW480; [5]) [µM] | IC50 [1, 6] [µM] | IC50 (A549; a549) | IC50 (MCF7; mcf7) | IC50 (SMMC-7721; smmc-7721) | IC50 (SW480; sw480) | IC50 ([1]; hl-60)
1 | C=C1C(=O)[C@]23[C@H](O)[C@H]1CC[C@H]2[C@@]12C=N[C@@]3(O)[C@@H](O)[C@@H]1C(C)(C)CC[C@@H]2O | > 40 | > 40 | > 40 | > 40 | > 40 |  |  |  |  | 
2 | C=C1C(=O)OC2CC1C[C@H]1[C@@H]2[C@@]23C=NC1(O)[C@@H](O)[C@@H]2C(C)(C)CC[C@@H]3O |  |  |  |  |  | Not Active | Not Active | Not Active | Not Active | Not Active
3 | C=C1C(=O)O[C@H]2C[C@@H]1C[C@H]1[C@@H]2[C@@]23C(OC)O[C@@]1(O)[C@@H](O)[C@@H]2C(C)(C)CC[C@@H]3O (stereo not given in full) |  |  |  |  |  | Active | Active | Active | Active | Active
4 | C=C1C(=O)[C@]23[C@H](O)[C@H]1CC[C@H]2[C@@]12CO[C@]3(O)[C@@H](O)[C@@H]1C(C)(C)CC[C@@H]2O [ORIDONIN] | 7.2 | 7.2 | 7.2 | 7.2 | 7.2 |  |  |  |  | 
